MrgX1 ag = agonists of human MrgX1 receptor, primary screen, HEK293 cells, Fluo-4 calcium flux; Mas-related G-protein coupled receptor member X1 (Homo sapiens), Q96LB2; Fluo-4 calcium fluorescence, agonist mode; stronger effect = higher value; B-score at 10 µM; 0.44% of 310,000 active; AID 588627, 2011;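 active = calcium response B-score plate-corrected fluorescence ratio at least 3 library SD, with starting fluorescence B-score inside 5 SD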
Target sequence (Q96LB2 whole entry, looked up): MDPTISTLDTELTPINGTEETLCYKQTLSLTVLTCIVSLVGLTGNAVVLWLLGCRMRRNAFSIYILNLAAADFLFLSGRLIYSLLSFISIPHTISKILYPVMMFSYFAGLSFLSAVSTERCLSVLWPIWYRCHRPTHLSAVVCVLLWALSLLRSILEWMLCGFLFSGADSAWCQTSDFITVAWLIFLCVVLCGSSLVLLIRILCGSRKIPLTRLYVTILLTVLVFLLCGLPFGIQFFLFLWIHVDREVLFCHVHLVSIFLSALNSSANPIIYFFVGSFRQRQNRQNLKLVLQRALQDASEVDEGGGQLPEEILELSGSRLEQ
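Test system: HEK293 cells stably expressing human MrgX1 receptor; amount: 15,000 cells per well; doses: compound delivered in addition one of three; times: overnight plating before 1 h dye loading; detection: Fluo-4 NW calcium-flux fluorescence, kinetic read; read-out basis: B-scored fluorescence response ratio; controls: positive and negative controls per plate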
RGS4 pot = RGS4 potentiators or activators, primary screen, cell-based, HEK293 M3R inducible RGS4, calcium flux; 0.92% of 310,000 active; B-score at 10 µM; carbachol calcium flux Fluo4; stronger effect = lower value;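 active = B-score of the integrated calcium signal more than 4 SD below the library mean, with starting fluorescence not abnormally high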;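 note: negative B-score means reduced calcium response which marks RGS4 activation or potentiation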
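test system = M3R-expressing HEK293 line, RGS4 induced by doxycycline | probe or stimulus = carbachol at ECmax as muscarinic agonist stimulus | timing = dye loading 30 min 37 °C, buffer rest 30 min RT | signal = calcium dye Fluo4 fluorescence | evaluation = B score from integrated fluorescence ratio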
MrgX1 antag = antagonists of human MrgX1 receptor, primary screen, HEK293 cells, Fluo-4 calcium flux; BAM8-22 antagonism; stronger effect = lower value; B-score at 10 µM; 1.3% of 310,000 active; Mas-related G-protein coupled receptor member X1 (Homo sapiens), Q96LB2;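 active = calcium-response B-score plate-corrected more than 3 library SD below zero, starting fluorescence within 5 deviations, no agonist response on first addition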;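 note: peak minus trough fluorescence over baseline after final BAM8-22 challenge near maximal dose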
RGS4 inh = RGS4 inhibitors, primary screen, cell-based, HEK293 M3R inducible RGS4, calcium flux. Fluo-4 calcium flux; stronger effect = higher value; triggered by carbachol at its EC20. B-score at 10 µM. 0.45% of 310,000 active;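 active = B-score, a plate-corrected calcium signal, over three deviations above library mean, with baseline fluorescence within five deviations of library mean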;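 note: RGS4 expression induced by doxycycline in cells with stable M3 receptor; B-score is computed from the integrated fluorescence ratio over baseline after carbachol; higher B-score means a larger calcium signal and so more RGS4 inhibition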
MrgX1 allo act = positive allosteric modulators of MrgX1, primary screen, HEK293 cells, Fluo-4 calcium flux; Mas-related G-protein coupled receptor member X1 (Homo sapiens), Q96LB2; FDSS; stronger effect = higher value; B-score at 10 µM; 0.63% of 310,000 active; AID 588675, 2011;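 active = plate-corrected calcium response at least 3 library SD above typical, normal starting fluorescence, not activating the receptor alone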;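 note: compound read alongside a low EC10 to EC30 dose of BAM8-22 agonist; peak minus trough fluorescence over baseline measured at the second addition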
Numbers stand for hits. This is a sample that favours compounds with a hit; in the whole collection about 3.5% have one here.

`Cc1cccc(C(=O)NNC(=S)NC(=O)c2ccccc2)c1` gave MrgX1 ag 186, RGS4 pot inactive, MrgX1 antag inactive, RGS4 inh inactive and MrgX1 allo act inactive.
Screening N=c1n(Cc2ccccc2)c2ccccc2n1CC(O)COc1ccc(Cl)cc1Cl (configuration not stated) returned RGS4 pot -9 and RGS4 inh inactive.
`COC(=O)c1cc(NC(=O)/C=C/c2ccccc2)ccc1O` gave MrgX1 ag inactive, RGS4 pot inactive, MrgX1 antag inactive, RGS4 inh inactive and MrgX1 allo act inactive.
`CCCCn1c(N)c(N(CCOC)C(=O)c2ccc3c(c2)C(=O)N(c2cc(C)ccc2C)C3=O)c(=O)[nH]c1=O` gave MrgX1 ag inactive, RGS4 pot inactive, MrgX1 antag inactive, RGS4 inh inactive and MrgX1 allo act 12.
COc1cc(N(C)C)c([N+](=O)[O-])cc1C(=O)NC(C)CNc1ccc([N+](=O)[O-])cc1Cl (configuration not stated) was read as MrgX1 ag inactive, RGS4 pot inactive, MrgX1 antag -6.1, RGS4 inh inactive and MrgX1 allo act inactive.
`CCN(CC)S(=O)(=O)c1cc(C)c(C)cc1Br` gave MrgX1 ag inactive, RGS4 pot inactive, MrgX1 antag inactive, RGS4 inh inactive and MrgX1 allo act inactive.
Screening Cc1ccc(S(=O)(=O)N2CCC(C(=O)N3CCC[C@H]3C(=O)NCc3ccco3)CC2)cc1 returned MrgX1 ag inactive, RGS4 pot inactive, MrgX1 antag inactive, RGS4 inh inactive and MrgX1 allo act inactive.
CCN(CC(=O)Nc1ccc(NC(C)=O)cc1)C(=O)c1cccc(S(=O)(=O)N2CCCC2)c1 was read as MrgX1 ag inactive, RGS4 pot inactive, MrgX1 antag inactive, RGS4 inh inactive and MrgX1 allo act inactive.
CSc1ccc(CN(C)C(=O)c2cccc(S(=O)(=O)N3CCN(Cc4ccccc4)CC3)c2)cc1 was read as MrgX1 ag inactive, RGS4 pot inactive, MrgX1 antag inactive, RGS4 inh inactive and MrgX1 allo act inactive.
CCCC(=O)N1CCN(c2ccc(NC(=O)c3cc4ccccc4o3)cc2Cl)CC1 was read as MrgX1 ag inactive, RGS4 pot -8.6, MrgX1 antag inactive, RGS4 inh inactive and MrgX1 allo act inactive.
O=C(N/N=C/c1ccc(O)c(O)c1)NC12CC3CC(CC(C3)C1)C2 was read as MrgX1 ag inactive, RGS4 pot inactive, MrgX1 antag inactive, RGS4 inh 5.07 and MrgX1 allo act inactive.
`Cc1cc(C)n2ncc(C(=O)Nc3ccc4c(c3)OCO4)c2n1` gave MrgX1 ag inactive, RGS4 pot inactive, MrgX1 antag inactive, RGS4 inh inactive and MrgX1 allo act inactive.
Screening Cn1c(=O)c(C(=O)COC(=O)c2cc(C(F)(F)F)nc3c(C(F)(F)F)cccc23)c(N)n(CC2CC2)c1=O returned MrgX1 ag inactive, RGS4 pot -8.93, MrgX1 antag -7.5, RGS4 inh inactive and MrgX1 allo act inactive.
`COc1ccc(C(=O)NCCc2nnc3ccc(SCC(=O)N4CCCC4)nn23)cc1` gave MrgX1 ag inactive, RGS4 pot inactive, MrgX1 antag inactive, RGS4 inh inactive and MrgX1 allo act inactive.
For CC(=O)N1CCN(S(=O)(=O)c2cccc(C(=O)Nc3ccccc3N3CCCC3)c2)CC1 the results were MrgX1 ag inactive, RGS4 pot inactive, MrgX1 antag inactive, RGS4 inh inactive and MrgX1 allo act inactive.
For COc1ccc(N2CCN(C3CCN(S(=O)(=O)c4ccc(F)cc4)CC3)CC2)cc1 the results were MrgX1 ag inactive, RGS4 pot inactive, MrgX1 antag inactive, RGS4 inh inactive and MrgX1 allo act inactive.
Screening Nc1sc(-c2ccccc2)n[n+]1Cc1cccc2cccnc12 returned MrgX1 ag inactive, RGS4 pot -7.1, MrgX1 antag -4.7, RGS4 inh inactive and MrgX1 allo act inactive.

Screens as filed in PubChem BioAssay.
